Screening results deposited in PubChem BioAssay by several laboratories.
Only some compounds are listed: those with a hit (about 4.1% of all), similar ones and a draw of the others.
KCNK9 inh – KCNK9 potassium channel inhibitors, primary screen, HEK293 cells, thallium flux | Potassium channel subfamily K member 9 (Homo sapiens), Q9NPC2 | FluxOR thallium flux fluorescence; active compounds read low | B-score at 10 µM | 310,000 tested, 1.2% active | AID 488922, 2010;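 active = ratio B-score over 3 SD below the library mean, with starting fluorescence within 5 SD of its mean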;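 also: negative B-score means less thallium flux so channel inhibition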
KCNQ1 pot – potentiators or activators of KCNQ1 channel, primary screen, cell-based, thallium flux, high-throughput. B-score at 10 µM. Potassium voltage-gated channel subfamily KQT member 1 (Homo sapiens), P51787. CHO-K1 KCNQ1, thallium flux FluxOR fluorescence; active compounds read high. 310,000 tested, 0.35% active;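 active = fluorescence ratio B-score, a plate-corrected score, at least three library SD, with initial intensity B-score within 5 SD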
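Medium – assay buffer, equal DMSO in all wells · Material – CHO-K1 cell line with stable KCNQ1 potassium channel expression · Signal – kinetic FluxOR thallium fluorescence, 10-s 1-Hz baseline, 110-s post-stimulus read · Compound – single concentration per compound, DMSO matched to controls · Schedule – 37 °C overnight plating, 90-min dark dye load, 20-min compound pretreatment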
KCNK3 block – human KCNK3 channel inhibitors, primary screen, CHO cells, FluxOR thallium flux, B-score; FluxOR fluorescence; active compounds read low; B-score at 10 µM; 340,000 tested, 0.84% active; AID 602410, 2012;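 active = B-score under library mean minus 4 SD, starting fluorescence ratio at most library mean plus 5 SD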;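 also: more negative B-score means stronger inhibition of thallium flux through KCNK3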
Cl transport mod – KCC2 cotransporter modulators, thallium flux, primary screen, cell-based, HEK293 KCC2, FluoZin-2 fluorescence, MLSMR; KCC2 cells, thallium flux FluoZin-2 fluorescence; B-score of Tl+ flux slope (higher = more flux/activation; lower = inhibition) at 10 µM; 190,000 tested, 2.2% active; AID 1456, 2008;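 active = thallium flux slope and its plate-corrected score both differing from the plate sample mean at a set confidence after two filtering rounds, in either direction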;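 also: slope of fluorescence scaled to starting intensity during 10 to 20 s after thallium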
Target sequence (Q9H2X9 whole entry, looked up): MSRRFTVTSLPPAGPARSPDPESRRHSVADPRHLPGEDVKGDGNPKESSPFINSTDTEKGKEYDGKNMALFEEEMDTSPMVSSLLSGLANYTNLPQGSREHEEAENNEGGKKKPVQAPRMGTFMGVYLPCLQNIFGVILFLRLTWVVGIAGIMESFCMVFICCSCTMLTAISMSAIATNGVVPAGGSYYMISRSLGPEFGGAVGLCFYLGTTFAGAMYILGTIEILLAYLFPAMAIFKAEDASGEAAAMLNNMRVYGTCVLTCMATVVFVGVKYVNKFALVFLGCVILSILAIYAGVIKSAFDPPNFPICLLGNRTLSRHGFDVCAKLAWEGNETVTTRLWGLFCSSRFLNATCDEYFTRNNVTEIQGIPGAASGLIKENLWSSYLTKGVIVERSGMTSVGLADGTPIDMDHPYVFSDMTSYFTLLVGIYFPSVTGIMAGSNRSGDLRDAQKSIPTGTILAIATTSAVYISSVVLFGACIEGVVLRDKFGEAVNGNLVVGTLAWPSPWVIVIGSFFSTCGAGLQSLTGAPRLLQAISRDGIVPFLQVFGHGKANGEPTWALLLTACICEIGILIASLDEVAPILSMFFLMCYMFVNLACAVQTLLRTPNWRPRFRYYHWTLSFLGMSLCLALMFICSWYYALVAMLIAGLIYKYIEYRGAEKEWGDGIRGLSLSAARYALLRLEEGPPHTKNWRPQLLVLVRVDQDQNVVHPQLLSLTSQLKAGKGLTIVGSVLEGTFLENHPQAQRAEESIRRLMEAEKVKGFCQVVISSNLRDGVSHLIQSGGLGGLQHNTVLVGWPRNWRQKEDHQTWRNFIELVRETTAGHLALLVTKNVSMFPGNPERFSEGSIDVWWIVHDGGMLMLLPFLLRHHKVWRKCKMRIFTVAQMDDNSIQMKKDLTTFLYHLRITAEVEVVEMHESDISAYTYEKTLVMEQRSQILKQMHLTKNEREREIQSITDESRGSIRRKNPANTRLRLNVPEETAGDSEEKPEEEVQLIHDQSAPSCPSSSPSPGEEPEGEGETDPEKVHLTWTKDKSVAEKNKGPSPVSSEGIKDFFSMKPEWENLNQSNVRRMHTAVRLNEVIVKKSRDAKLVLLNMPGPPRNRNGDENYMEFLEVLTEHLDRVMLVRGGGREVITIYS
hERG protect – hERG rescue from dofetilide block, primary screen, cell-based, CHO-hERG, FluxOR thallium flux, dofetilide IC70; dofetilide IC70 present; activation (rescue from dofetilide block), less the hit threshold, % at 10 µM; 310,000 tested, 0.51% active;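 active = activation above the mean of controls blocked by dofetilide plus 5 SD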;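 also: thallium influx through hERG after potassium depolarization seen as dye fluorescence rise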
KCNQ1 block – inhibitors of human KCNQ1 channel, primary screen, cell-based, thallium flux, high-throughput. 310,000 tested, 1.3% active. Potassium voltage-gated channel subfamily KQT member 1 (Homo sapiens), P51787. B-score at 10 µM. CHO-K1 KCNQ1, FluxOR thallium flux fluorescence; active compounds read high;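 active = compounds whose thallium flux B-score, printed positive for inhibition, exceeds three library SD while starting fluorescence stays within three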;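 also: channel opened by potassium depolarization with thallium stimulus after 20 min compound exposure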
* hit, by the source's call; i = inactive; / = not tested or not shown.

SMILES	KCNK9 inh	KCNQ1 pot	KCNK3 block	Cl transport mod	hERG protect	KCNQ1 block
COC(=O)C1=C(C)NC2=C(C(=O)CCC2)C1c1ccc(-c2ccsc2C(=O)OC)o1 (stereo not given)	i	i	i	-1.4	14*	i
CCCCn1c(N)c(C(=S)NC(=O)CC(C)C)c(=O)n(C)c1=O	/	/	i	24*	/	/
CC1(C)CC(c2nc(-c3ccc(Cl)cc3)cs2)CCS1 (stereo not given)	i	i	i	1.7	-10	9*
COc1ccccc1NC(=O)CCCc1nnc2n(C)c(=O)c3sccc3n12	i	i	i	/	-6	i
CCOc1ccc(NC(=O)CN(C)C(=O)c2c(-c3c(F)cccc3Cl)noc2C)cc1OCC	i	8*	i	/	3	i
CC[n+]1c(/C=C2/C=C(C)CC(C)C2)sc2ccccc21 (stereo not given)	i	i	i	0.76	-27	6*
O=C(Nc1ccccc1)c1cccc(S(=O)(=O)NCc2ccco2)c1	i	i	i	0.5	7.3*	i
Cc1ccc(-c2cccc(C3CC=CC4C3C(=O)N(Cc3ccccc3)C4c3ccc4ccccc4c3)c2)cc1 (stereo not given)	i	i	i	0.37	8.4*	i
O=C(CCN1C(=O)/C(=C\C=C\c2ccccc2)SC1=S)Nc1cccc(C(=O)O)c1	i	i	i	/	45*	i
CCOC(=O)CSc1ccc(S(=O)(=O)N(CC)CC)cc1[N+](=O)[O-]	-6.8*	i	i	-1.1	-1	i
CCCSc1nsc(NC(=O)CC)n1	i	i	i	-0.049	-4	i
CCn1cc(C=C2C(=O)c3ccccc3C2=O)c2ccccc21	i	i	i	-0.015	-6	i
CCc1ccccc1NC(=O)CNC(=O)CCc1nc2sc3c(c2c(=O)[nH]1)CCCC3	i	i	i	/	-2	i
Cc1ccccc1NC1=C/C(=N\S(=O)(=O)c2ccc(C(=O)O)cc2)c2ccccc2C1=O	i	i	i	/	6.1*	i
CCOc1ccccc1C(=O)N/N=C/c1ccoc1	i	i	i	/	-10	i
COC(=O)C1=CN(Cc2cccs2)C=C(C(=O)OC)C1c1ccc(OC)cc1OC	i	i	i	-1.2	-8	i
OCCNCCOc1ccccc1F	i	i	i	2.1	-2	i
C=C1C(=O)C2=CC1CCC(=O)C1(C)CCC(OC(C)=O)C(C)(C)C1CC2O (stereo not given)	/	/	i	/	/	/
COCCN(Cc1cc2cc(C)c(C)cc2nc1Cl)C(=O)Nc1ccccc1	i	i	i	-0.11	3	i
CN(C)CCOc1cc(Cl)cc(Cl)c1	i	i	i	-1.4	-10	i
O=C(NCc1ccccc1)c1ccc(S(=O)(=O)N2CCCc3ccccc32)cc1	-7.3*	i	i	-0.37	-15	i
CN1CCN(NC(=O)Nc2cccc(F)c2)CC1	i	i	i	/	-7	8*
CC(=O)Nc1ccc(NC(=O)COC(=O)c2c3c(nc4ccccc24)CCN(Cc2ccccc2)C3)cc1	i	i	i	-2	-8	i
O=C(C[C@@H]1C/C=C\C[C@H](NC(=O)OCC2c3ccccc3-c3ccccc32)C(=O)OC[C@H]2CCCN2C1=O)NCCO	/	/	i	/	/	/
O=c1[nH]c(=S)[nH]c2sc3c(c12)CCCCCC3	i	10*	i	/	-3	i
COc1cccc(NC(=O)CN(C)C(=O)c2c(C)nn(CC(C)C)c2Cl)c1	/	/	i	/	/	/
COc1ccc(CCNCC(O)COc2ccc(OC)cc2C(C)(C)C)cc1 (stereo not given)	i	i	i	/	-10	i
CCCCOc1ccc(-c2nnn(C(C)C(=O)OCC)n2)cc1 (stereo not given)	-7.2*	i	i	/	-3	i
NC(=O)c1cccnc1Nc1cccc([N+](=O)[O-])c1	i	i	i	1.5	9.4*	i
